# Test results as given in PubChem BioAssay.
# Active and inactive are the calls of the source.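 The calls were made as follows, unless noted: active = potentiation averaged over duplicate wells exceeding buffer-only control mean by more than 3 SD; inactive = the rest.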
# Assays:
# [1] = thallium flux activation in parental CHO cells, counter-screen for KCNQ1 potentiator project (AID 493006;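 active = duplicate-averaged activation above buffer control mean plus 5 SD of those controls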;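 as to activation: fluorescence ratio of max minus min over baseline after K+ and Tl+ depolarization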); conditions: parental CHO-K1 cells, FluxOR thallium flux, at 10 µM; hits give high values
# Outline: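 Material: untransfected host CHO-K1 cells with FluxOR thallium dye. Timing: overnight 37 °C plating, 90 min RT dye, 20 min compound. Detection: kinetic FluxOR fluorescence, 10 s baseline, 110 s after stimulus. Read-out basis: max-minus-min fluorescence over baseline, percent of buffer-to-R-L3 span. Replicates: duplicate wells per compound, percent values averaged.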
# [2] = target: Potassium voltage-gated channel subfamily KQT member 1 (Homo sapiens) (UniProt P51787); test: KCNQ1 potassium channel potentiators, confirmation, FluxOR thallium flux, CHO cells, duplicates (AID 493007); conditions: KCNQ1 cell line, FluxOR thallium flux fluorescence, at 10 µM; hits give high values, % of reference activator effect, buffer zero;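 as to outcome: cells depolarized by a potassium plus thallium sulfate stimulus after compound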
# Outline: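 Test system – KCNQ1-expressing CHO cell line · Incubation – FluxOR dye loading 90 min, compound exposure 20 min, room temperature · Detection – FluxOR Tl+ flux fluorescence, 10 s baseline plus 110 s recording · Controls – buffer-only wells as 0% and R-L3 activator as 100%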
# [3] = target: Potassium voltage-gated channel subfamily KQT member 2 (Rattus norvegicus) (UniProt O88943); test: rat KCNQ2 channel potentiation, selectivity assay for KCNQ1 potentiator project, KCNQ2-CHO-K1 cells (AID 493009;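 active = mean duplicate potentiation above the buffer control mean plus 5 SD of buffer wells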;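 also: assay conditions were tuned for KCNQ1 rather than KCNQ2 modulators; signal is max minus min fluorescence divided by baseline after thallium stimulus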); conditions: FluxOR thallium flux fluorescence, at 10 µM; hits give high values, scaled: buffer 0, activator control 100
# [4] = target: Potassium voltage-gated channel subfamily KQT member 1 (Homo sapiens) (UniProt P51787); test: KCNQ1 channel current potentiators, confirmation, orthogonal assay for KCNQ1 potentiator project, IonWorks patch clamp, KCNQ1-CHO cells (AID 493184;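 active = current rise at least 3 SD above the untreated control mean in each of two repeat wells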;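 as to current potentiation: percent change of the same well's current before compound addition so 0% = no change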); conditions: automated patch clamp current, at 10 µM; hits give high values
# Outline: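 Read-out: Percent current increase versus pre-compound level | Assay system: CHO cells carrying KCNQ1 | Measured by: Automated perforated-patch electrophysiology | Medium: External bath solution at pH 7.4 | Dosing: One dose, 10 µM final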
# Chain of Potassium voltage-gated channel subfamily KQT member 2 (Rattus norvegicus) (O88943 whole entry, looked up): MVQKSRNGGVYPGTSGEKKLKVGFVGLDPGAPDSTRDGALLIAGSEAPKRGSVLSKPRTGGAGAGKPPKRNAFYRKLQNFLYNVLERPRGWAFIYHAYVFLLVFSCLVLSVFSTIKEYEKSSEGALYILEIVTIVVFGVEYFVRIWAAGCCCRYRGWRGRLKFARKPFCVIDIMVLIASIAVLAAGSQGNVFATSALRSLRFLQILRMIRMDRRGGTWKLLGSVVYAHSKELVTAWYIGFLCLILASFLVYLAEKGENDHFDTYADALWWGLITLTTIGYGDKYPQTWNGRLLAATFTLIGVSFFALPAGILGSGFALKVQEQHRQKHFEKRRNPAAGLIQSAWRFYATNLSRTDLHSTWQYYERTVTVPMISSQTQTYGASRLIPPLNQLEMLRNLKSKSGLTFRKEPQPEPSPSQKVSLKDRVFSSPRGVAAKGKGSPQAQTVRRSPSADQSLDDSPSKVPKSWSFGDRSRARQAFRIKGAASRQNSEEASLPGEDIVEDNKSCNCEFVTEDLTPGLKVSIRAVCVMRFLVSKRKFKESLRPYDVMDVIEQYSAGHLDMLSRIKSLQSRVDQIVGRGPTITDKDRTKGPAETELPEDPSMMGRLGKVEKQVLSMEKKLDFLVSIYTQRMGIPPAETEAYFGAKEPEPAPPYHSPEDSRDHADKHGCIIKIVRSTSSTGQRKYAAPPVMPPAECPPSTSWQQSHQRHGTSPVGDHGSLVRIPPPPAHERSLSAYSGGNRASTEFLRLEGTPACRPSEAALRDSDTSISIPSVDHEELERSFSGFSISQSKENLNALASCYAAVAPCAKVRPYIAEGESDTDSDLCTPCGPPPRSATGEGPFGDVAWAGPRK
# Chain of Potassium voltage-gated channel subfamily KQT member 1 (Homo sapiens) (P51787 whole entry, looked up): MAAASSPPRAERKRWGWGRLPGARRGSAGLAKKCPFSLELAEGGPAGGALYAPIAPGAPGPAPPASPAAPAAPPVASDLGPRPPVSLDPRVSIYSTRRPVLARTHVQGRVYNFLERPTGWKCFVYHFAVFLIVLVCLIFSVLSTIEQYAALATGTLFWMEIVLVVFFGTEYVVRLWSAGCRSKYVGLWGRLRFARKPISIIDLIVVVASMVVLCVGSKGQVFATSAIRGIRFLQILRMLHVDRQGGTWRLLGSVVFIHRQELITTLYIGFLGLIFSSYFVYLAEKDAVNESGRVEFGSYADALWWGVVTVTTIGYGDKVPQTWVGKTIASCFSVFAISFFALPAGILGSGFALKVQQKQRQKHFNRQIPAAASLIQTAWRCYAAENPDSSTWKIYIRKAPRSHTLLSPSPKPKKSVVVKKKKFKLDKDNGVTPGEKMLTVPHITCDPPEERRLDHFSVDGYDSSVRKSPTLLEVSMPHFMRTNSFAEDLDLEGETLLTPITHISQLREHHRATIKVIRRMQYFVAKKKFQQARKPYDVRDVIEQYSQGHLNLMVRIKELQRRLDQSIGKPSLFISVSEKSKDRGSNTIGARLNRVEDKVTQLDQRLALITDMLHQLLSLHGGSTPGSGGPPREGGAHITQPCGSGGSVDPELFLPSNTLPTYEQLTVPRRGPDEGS
Compound,outcome [1],outcome [2],potentiation [3],outcome [4],activation [1],outcome [3],potentiation [2],current potentiation [4]
COC(=O)c1cn(NC(=O)Cc2ccc(Cl)c(Cl)c2)c(=O)c2ccccc12,inactive,inactive,252% (active),inactive,–,–,–,–
Oc1c(Br)cc(Br)cc1C=Nc1cccc2ncccc12,–,inactive,–,inactive,166% (active),inactive,–,–
O=C(NNc1nc2c(F)cc(F)cc2s1)c1ccccc1,inactive,inactive,–,inactive,–,inactive,–,–
O=C(C1CCCCC1)N(CCN1CCCC1)c1nc2ccccc2s1,inactive,inactive,–,inactive,–,inactive,–,–
COc1ccc(CCN(C)CC(O)COc2c(C)ccc(C)c2C)cc1OC (stereo unspecified),inactive,inactive,–,inactive,–,inactive,–,–
COc1ccc(C(=O)CC(=O)C(=O)Nc2ccccc2Cl)cc1,–,–,–,inactive,139% (active),inactive,25% (active),–
CCOC(=O)c1c(NC(=O)C(C)N2CCN(C(=O)c3ccco3)CC2)sc2c1CCCC2 (stereo unspecified),inactive,–,160% (active),inactive,–,–,53% (active),–
COc1ccc(C(=O)c2cc([N+](=O)[O-])ccc2N2CCOCC2)cc1,inactive,inactive,–,inactive,–,inactive,–,–
COc1cc(OC)cc(C(=O)NC(=S)N2CCCCCC2)c1,inactive,–,198% (active),inactive,–,–,48% (active),–
CCCC(=O)Nc1ccc(S(=O)(=O)N2CCC(c3nc4ccccc4[nH]3)CC2)cc1,inactive,inactive,–,inactive,–,inactive,–,–
COc1ccc(S(=O)(=O)N2CCCC(C(=O)O)C2)cc1 (stereo unspecified),inactive,inactive,–,inactive,–,inactive,–,–
CCCSc1nnc(-c2cnn(-c3ccccc3)c2-n2cccc2)n1C,inactive,inactive,–,inactive,–,inactive,–,–
O=C(NC(=S)N1CCc2ccccc21)c1ccco1,–,–,226% (active),inactive,198% (active),–,49.5% (active),–
O=C(Nc1ccc2[nH]c(=S)sc2c1)c1ccccc1,inactive,–,154% (active),inactive,–,–,52% (active),–
CCc1cc2c(=O)[nH]c(-c3ccccn3)nc2s1,inactive,–,226% (active),inactive,–,–,26% (active),–
COc1cc(OC)cc(C(=O)Nc2nnc(SCC(=O)NCc3ccco3)s2)c1,–,–,158% (active),inactive,150% (active),–,30% (active),–
O=C(CC1C(=O)NCCN1Cc1cccc(F)c1)NCCCN1CCCC1=O (stereo unspecified),inactive,inactive,–,inactive,–,inactive,–,–
NS(=O)(=O)c1ccc(CCNC(=O)COC(=O)c2cc([N+](=O)[O-])ccc2N2CCOCC2)cc1,inactive,inactive,–,inactive,–,inactive,–,–
CCOC(=O)CN1C(=O)N(CC)C(C)=C(C(=O)OC)[C@@H]1c1ccccc1,inactive,inactive,–,inactive,–,inactive,–,–
O=C(c1cc(COc2ccc3ncccc3c2)on1)N1CCCC(O)C1 (stereo unspecified),inactive,inactive,–,inactive,–,inactive,–,–
COc1cccc(NC(=S)NCCN2CCOCC2)c1,–,–,162% (active),inactive,156% (active),–,26% (active),–
CC(Oc1ccc(Br)cc1)C(=O)Nc1ccc(S(=O)(=O)N(C)C2CCN(C)CC2)cc1 (stereo unspecified),–,–,570% (active),inactive,626% (active),–,190% (active),–

Compound,outcome [1],outcome [2],potentiation [3],outcome [4],activation [1],outcome [3],potentiation [2],current potentiation [4]
S=c1nc(C2CCCCC2)[nH]c2ccccc12,–,–,160% (active),inactive,138% (active),–,22.5% (active),–
CCOc1ccc(-c2noc(CCC(=O)NC3CCCC3)n2)cc1OC,inactive,inactive,–,inactive,–,inactive,–,–
CCCCNC(=O)/C(C#N)=C/c1ccc2c(c1)OCCO2,inactive,–,–,inactive,–,inactive,18.5% (active),–
COc1ccc(CCNC(=O)CC(=O)N/N=C/c2ccc(Br)cc2)cc1OC,inactive,inactive,–,inactive,–,inactive,–,–
O=C(N/N=C/c1ccccn1)c1cc(Br)ccc1O,–,–,182% (active),inactive,147% (active),–,24% (active),–
CCOC(=O)c1c(-c2ccccc2)oc2ccc(O)c(CN3CCN(C)CC3)c12,inactive,inactive,–,inactive,–,inactive,–,–
Cc1ccc(N=Nc2ccc(O)c3ncccc23)cc1C,–,–,190% (active),inactive,154% (active),–,24.5% (active),–
COc1ccccc1C(=O)OCC(=O)Nc1ccc(Cl)cn1,inactive,inactive,–,inactive,–,inactive,–,–
COc1ccc(N(Cc2ccccc2)S(=O)(=O)c2cccc(C(=O)O)c2)cc1,inactive,inactive,–,inactive,–,inactive,–,–
CCOc1ccccc1NC(=O)C(=O)CC(=O)c1cccc(OC)c1,–,–,280% (active),inactive,216% (active),–,87% (active),–
O=C(NC(=S)Nc1ccccc1N1CCCC1)c1cccc(F)c1,inactive,–,144% (active),inactive,–,–,37% (active),–
Cc1ccc2nc(SCC(=O)N3CCN(C(=O)c4ccco4)CC3)[nH]c2c1,inactive,inactive,–,inactive,–,inactive,–,–
CC(C)CN=Cc1c(O)c([N+](=O)[O-])cc2oc3c(c12)CCCC3,inactive,inactive,–,inactive,–,inactive,–,–
S=c1nc(-c2ccccc2)[nH]c2ccc(Br)cc12,–,–,602% (active),inactive,578% (active),–,294% (active),–
CC(OC(=O)CCCNC(=O)c1ccc(Cl)cc1)C(=O)N(C)Cc1ccccc1 (stereo unspecified),inactive,inactive,–,inactive,–,inactive,–,–
Cc1ccc(-c2cc(C(=O)NCc3ccccn3)c3ccccc3n2)cc1C,inactive,inactive,–,inactive,–,inactive,–,–
CCCCC/C=N\NC(=O)Cc1ccc([N+](=O)[O-])cc1,inactive,inactive,–,inactive,–,inactive,–,–
CN(C)CCCNc1nc2sc3c(c2c(=O)n1CCc1ccccc1)CCCCC3,inactive,inactive,–,inactive,–,inactive,–,–
O=c1oc2cc(OCCO)ccc2c2c1CCCC2,inactive,inactive,–,inactive,–,inactive,–,–
COc1ccccc1C(=O)NC(=S)NNC(=O)c1sc2ccccc2c1Cl,–,–,361% (active),inactive,358% (active),–,187% (active),–
COc1ccc(-n2nc3c(c2NC(=O)c2ccc4c(c2)OCO4)CS(=O)(=O)C3)cc1,–,–,206% (active),inactive,224% (active),–,75.5% (active),–
Cc1[nH]n(-c2ccc(Cl)cc2)c(=O)c1/C=N/c1nnc(-c2ccccc2)s1,–,–,466% (active),inactive,678% (active),–,182% (active),–

Compound,outcome [1],outcome [2],potentiation [3],outcome [4],activation [1],outcome [3],potentiation [2],current potentiation [4]
COc1ccc(CCN=C(N)NS(=O)(=O)c2ccc(F)cc2)cc1OC,inactive,inactive,–,inactive,–,inactive,–,–
COC(=O)c1sc(-c2ccc(C(C)(C)C)cc2)cc1NC(=O)/C=C/C(=O)O,–,–,320% (active),–,427% (active),–,130% (active),20.6% (active)
COc1ccc(-c2csc(NC(=O)C3CCCCN3S(=O)(=O)c3ccccc3)n2)cc1 (stereo unspecified),inactive,–,–,–,–,inactive,93.5% (active),122% (active)
CCOC(=O)Cc1csc(NC(=S)NC(=O)c2ccccc2C)n1,–,–,200% (active),inactive,201% (active),–,45.5% (active),–
CC(C)c1ccc(/C=C2\SC(N3CCOCC3)=NC2=O)cc1,inactive,inactive,146% (active),inactive,–,–,–,–
CCNC(=S)Nc1nc2c(cc1C(=O)OCC)CCCC2,–,–,177% (active),inactive,140% (active),–,35% (active),–
CCOC(=O)C(=NCC1CCCO1)NNc1ccccc1Cl (stereo unspecified),inactive,inactive,–,inactive,–,inactive,–,–
Cc1ccc(-c2csc(NC(=S)NC(=O)c3ccco3)n2)cc1,–,–,164% (active),inactive,180% (active),–,71% (active),–
O=C(NC(=S)Nc1ccc2c(c1)OCCO2)c1ccco1,–,–,260% (active),inactive,206% (active),–,108% (active),–
Cc1sc2nc(CSc3ccccc3)nc(N3CCN(C)CC3)c2c1C,inactive,inactive,–,inactive,–,inactive,–,–
O=C(Nc1cccc(S(=O)(=O)NC2=NCCC2)c1)c1c(F)cccc1Cl,inactive,inactive,–,inactive,–,inactive,–,–
COC(=O)C1=C(C(=O)OC)[C@@H]2N(C)c3ccccc3[C@@]23C[C@@H](C(=O)OC)N(C(=O)c2ccc(Br)cc2)C3=N1,–,–,204% (active),inactive,158% (active),–,104% (active),–
COc1cnc(-c2ccccn2)nc1Oc1ccccc1Cl,inactive,inactive,–,inactive,–,inactive,–,–
O=C(NC(=S)Nc1ccccc1N1CCOCC1)c1ccc(-c2ccccc2F)o1,–,–,182% (active),inactive,147% (active),–,51.5% (active),–
O=C(Nc1ccc(N2CCCCC2)cc1)c1cccnc1Cl,inactive,inactive,–,inactive,–,inactive,–,–
Nc1nc(N)c2sc3nc4c(cc3c2n1)CCC4,inactive,inactive,–,inactive,–,inactive,–,–
COC(=O)c1ccccc1NC(=S)NC(NC(=O)c1ccco1)C(Cl)(Cl)Cl (stereo unspecified),–,–,232% (active),inactive,138% (active),–,54% (active),–
Cc1cnc(NC(=O)c2ccc(-c3nc4ccccc4s3)o2)s1,inactive,inactive,–,inactive,–,inactive,–,–
CC1CC(C)CN(Cc2nc(N)nc(Nc3ccc4ccccc4c3)n2)C1 (stereo unspecified),–,–,165% (active),inactive,170% (active),–,43.5% (active),–
CCOC(=O)c1c(NC(=S)NC(=O)c2ccco2)sc2c1CCCC2,inactive,inactive,–,inactive,–,inactive,–,–
